Source: ChEMBL document CHEMBL3286255, “Rational design and synthesis of novel thiazolidin-4-ones as non-nucleoside HIV-1 reverse transcriptase inhibitors” (Bioorg Med Chem, 2014)

Key:
[1] = tested on: Human immunodeficiency virus 1; assay: Antiviral activity against R5 tropic Human immunodeficiency virus 1 ADA5 subtype B infected in human TZM-bl cells assessed as reduction in virus-induced cytopathic effect after 48 hrs by luminescence assay; assay type: functional, organism-based; conditions: Human immunodeficiency virus 1, ADA5 subtype B, TZM-bl, 48 h; read-out: EC50
In short: (§1)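 TZM-bl cells (HeLa-derived; CD4, CXCR4, CCR5; LTR-driven luciferase) seeded 1×10^4/well, left overnight at 37 °C, 5% CO2, then infected with 400 TCID50 virus for 2 h. Serial compound dilutions added in duplicate, only at levels giving >50% viability. […] Mean of two independent assays; nevirapine as positive control.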

[2] = Selectivity index, ratio of CC50 for human TZM-bl cells to EC50 for X4 tropic Human immunodeficiency virus 1 3B subtype B; assay type: toxicity, cell-based; conditions: read-out: Ratio CC50/EC50
[3] = Selectivity index, ratio of CC50 for human TZM-bl cells to EC50 for R5 tropic Human immunodeficiency virus 1 ADA5 subtype B; assay type: toxicity, cell-based; conditions: read-out: Ratio CC50/EC50
[4] = Cytotoxicity against human TZM-bl cells after 48 hrs by MTT assay; assay type: cell-based
In short: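 TZM-bl cells seeded 1×10^4/well and left overnight at 37 °C, 5% CO2. Medium then replaced with a two-fold dilution series of compound in quadruplicate. […] Mean of three independent assays.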

[5] = tested on: Human immunodeficiency virus 1; assay: Antiviral activity against X4 tropic Human immunodeficiency virus 1 3B subtype B infected in human TZM-bl cells assessed as reduction in virus-induced cytopathic effect after 48 hrs by luminescence assay; assay type: functional, organism-based; conditions: Human immunodeficiency virus 1, 3B subtype B, TZM-bl, 48 h; read-out: EC50; in short: as §1
[6] = tested on: Human immunodeficiency virus; assay: Inhibition of HIV reverse transcriptase at 100 ug/ml after 1 hr by ELISA relative to control
In short: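 Kit ELISA for HIV RT. Template/primer, biotin- and DIG-labelled dNTPs and RT enzyme in lysis buffer incubated 1 h at 37 °C. Product captured on streptavidin, detected with anti-DIG-peroxidase and ABTS substrate, and read at 405 nm. Percent inhibition calculated against a no-inhibitor sample.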

[7] = tested on: Human immunodeficiency virus 1; assay: Antiviral activity against X4 tropic Human immunodeficiency virus 1 UG070 subtype D infected in human TZM-bl cells assessed as reduction in virus-induced cytopathic effect after 48 hrs by luminescence assay; assay type: functional, organism-based; in short: as §1
[8] = tested on: Human immunodeficiency virus 1; assay: Antiviral activity against R5 tropic Human immunodeficiency virus 1 VB59 subtype C infected in human TZM-bl cells assessed as reduction in virus-induced cytopathic effect after 48 hrs by luminescence assay; assay type: functional, organism-based; in short: as §1
[9] = Selectivity index, ratio of CC50 for human TZM-bl cells to EC50 for X4 tropic Human immunodeficiency virus 1 UG070 subtype D; assay type: toxicity, cell-based; conditions: read-out: Ratio CC50/EC50
[10] = Selectivity index, ratio of CC50 for human TZM-bl cells to EC50 for R5 tropic Human immunodeficiency virus 1 VB59 subtype C; assay type: toxicity, cell-based; conditions: read-out: Ratio CC50/EC50
[11] = Human immunodeficiency virus 1, UG070 subtype D, TZM-bl, 48 h, read-out: EC50
[12] = Human immunodeficiency virus 1, VB59 subtype C, TZM-bl, 48 h, read-out: EC50

Row | SMILES | EC50 [1] | selectivity ratio [2] | selectivity ratio [3] | CC50 at 48 h [4] | EC50 [5] | inhibition [6] | EC50 ([7]; tzm-bl) | EC50 ([8]; tzm-bl) | selectivity ratio [9] | EC50 [7, 11] | EC50 [8, 12] | selectivity ratio [10]
1 | COc1cc(OC)nc(N2C(=O)CSC2c2ccc(C#N)cc2)n1 (stereo not given) | 57 µM | 1.27 | 1.51 | 86.5 µM | 68 µM | 12.2% | Not Active | Not Active |  |  |  | 
2 | COc1cc(OC)nc(N2C(=O)CSC2c2c(OC)cccc2OC)n1 (stereo not given) | 4.13 µM | 49.3 | 37.8 | 156 µM | 3.17 µM | 93.8% |  |  | 17.6 | 8.87 µM | 7.28 µM | 21.5
3 | Cc1ccnc2c1NC(=O)c1cccnc1N2C1CC1 [NEVIRAPINE] | 0.03 µM | 2060 | 2060 | 76.1 µM | 0.03 µM | 99.2% |  |  | 2060 | 0.03 µM | 0.03 µM | 2060
4 | O=C1CSC(c2c(Cl)cccc2Cl)N1Nc1ccccn1 (stereo not given) | 1.85 µM | 150 | 80.5 | 149 µM | 0.99 µM | 97.4% |  |  | 127 | 1.17 µM | 1.7 µM | 87.6
5 | Cc1cc(N2C(=O)CSC2c2c(F)cccc2F)nc(C)c1Br (stereo not given) | 0.7 µM | 192 | 95.9 | 67.1 µM | 0.35 µM | 81.8% |  |  | 134 | 0.5 µM | 0.77 µM | 87.2
6 | Cc1cccc(C)c1C1SCC(=O)N1NC(=O)c1ccncc1 (stereo not given) | 18.9 µM | 1.47 | 2.29 | 43.4 µM | 29.4 µM | 14.2% |  | Not Active | 1.11 | 38.8 µM |  | 
7 | Cc1cc(N2C(=O)CSC2c2ccc(C#N)cc2)no1 (stereo not given) | 81.1 µM | 1.57 | 1.72 | 140 µM | 88.7 µM | 27.6% |  |  |  |  | 68.7 µM | 2.04
8 | COc1cc(OC)nc(N2C(=O)CSC2c2c(F)cccc2Cl)n1 (stereo not given) | 0.16 µM | 545 | 614 | 98.2 µM | 0.18 µM | 95.4% |  |  | 409 | 0.24 µM | 0.32 µM | 307
9 | O=C1CSC(c2c(F)cccc2Cl)N1Nc1ccccn1 (stereo not given) | 3.79 µM | 72.7 | 40.2 | 153 µM | 2.1 µM | 97.5% |  |  | 32.7 | 4.66 µM | 5.31 µM | 28.7
10 | Cc1ccc(S(=O)(=O)NN2C(=O)CSC2c2c(F)cccc2Cl)cc1 (stereo not given) | 64.6 µM | 2.15 | 2.1 | 136 µM | 63.1 µM | 56.3% |  |  | 1.87 | 72.4 µM | 81.6 µM | 1.66
11 | COc1cc(OC)nc(N2C(=O)CSC2c2c(Cl)cccc2Cl)n1 (stereo not given) | 0.1 µM | 1220 | 855 | 85.4 µM | 0.07 µM | 76.8% |  |  | 427 | 0.2 µM | 0.12 µM | 662
12 | N#Cc1ccc(C2SCC(=O)N2c2ccc(C#N)cn2)cc1 (stereo not given) | 74.2 µM | 2.38 | 1.71 | 128 µM | 53.6 µM | 30.4% |  |  | 1.2 | 106 µM | 80.1 µM | 1.59
